From publication PMC10527948 (European journal of pharmacology, 2023)

Tests used:
C3 = experiment: qRT-PCR of inflammatory gene expression in cytokine-treated astrocytes; type: cell-based, rat; conditions: 100 ng/ml cytokine, 24 hours
How it was run: (§1)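 Confluent rat primary astrocytes in 6-well plates treated with 100 ng/ml TNF-α or IL-1β for 24 h. Total RNA extracted with TRIzol, purity checked by OD260/280, then reverse-transcribed. Gene-specific primers used with Gapdh as internal control; quantified by the 2−ΔCt method, n = 3 separate determinations.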

Lcn = experiment: as above; type: cell-based, rat; conditions: 100 ng/ml cytokine, 24 hours
How it was run: as §1

[1] = target: T1, membrane-bound ecto-5`-nucleotidase/CD73 (Rattus norvegicus, UniProt P21588); experiment: Ecto-5`-nucleotidase/CD73 enzyme assay; type: biochemical; conditions: for IC50: Dixon linearization, control primary astrocytes, 1.0 mM AMP; for % inhibition at indicated concentration: value in brackets in the Ki column, concentration not given
T1 sequence (P21588 29-576): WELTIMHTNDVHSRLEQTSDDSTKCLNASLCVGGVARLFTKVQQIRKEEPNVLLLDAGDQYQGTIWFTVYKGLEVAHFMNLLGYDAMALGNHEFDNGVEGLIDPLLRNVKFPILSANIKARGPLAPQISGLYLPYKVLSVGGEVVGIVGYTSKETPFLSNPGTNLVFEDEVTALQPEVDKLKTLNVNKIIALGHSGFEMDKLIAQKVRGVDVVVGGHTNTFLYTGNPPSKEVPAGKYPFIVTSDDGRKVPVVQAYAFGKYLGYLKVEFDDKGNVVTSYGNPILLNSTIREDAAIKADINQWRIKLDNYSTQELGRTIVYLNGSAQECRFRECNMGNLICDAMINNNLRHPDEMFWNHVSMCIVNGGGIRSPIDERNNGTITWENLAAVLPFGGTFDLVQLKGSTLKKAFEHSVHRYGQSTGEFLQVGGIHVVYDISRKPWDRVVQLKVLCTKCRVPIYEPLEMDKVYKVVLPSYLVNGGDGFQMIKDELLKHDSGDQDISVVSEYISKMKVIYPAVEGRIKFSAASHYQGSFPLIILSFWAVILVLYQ
How it was run: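 Confluent primary cortical astrocytes from 1-day-old male Wistar rat pups, washed in phosphate-free HEPES/bicarbonate saline, pH 7.4. 15 min preincubation with inhibitor (in water, 1×10−9 to 1×10−3 M); 1.0 mM AMP solution added, 30 min at 37°C; stopped with cold perchloric acid. Pi by malachite green at 620 nm, normalised to BCA protein.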

[2] = target: T2, CD73 in reactive astrocytes (Rattus norvegicus, UniProt P21588); experiment: CD73 enzyme assay in reactive astrocytes stimulated with TNFα or IL-1β; type: biochemical
T2 sequence (P21588 29-576): T1 sequence (P21588 29-576)
How it was run: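 Rat primary astrocytes exposed to TNF-α or IL-1β for 24 h, then assayed for AMP hydrolysis (Pi release by malachite green, per mg protein per min). Inhibitor tested at a single 50 μM concentration, or as a 1–250 μM series in cells given 0.1 μg/ml IL-1β. The series was fitted to a four-parameter sigmoid.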

primary astrocytes [3] = experiment: MTT assay of cell metabolic activity; type: cell-based, rat
primary astrocytes [4] = experiment: Cell proliferation by double Ki67/DAPI fluorescence staining; type: cell-based, rat; conditions: 24 hours
primary astrocytes [5] = experiment: Morphometric analysis of GFAP-immunostained astrocytes; type: cell-based, rat; conditions: 24 hours
How it was run: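 Astrocytes on PLL-coated coverslips treated with inhibitor for 24 h, then prefixed in 4% PFA and blocked in 5% BSA. Stained with rabbit anti-GFAP (1:500), Alexa-555 secondary, and DAPI. Confocal images analysed in ImageJ for cell area and shape descriptors. Mean ± SE from ≥ 22 cells in 3 random fields, ≥ 2 cultures.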

primary astrocytes [6] = experiment: Scratch wound migration assay; type: cell-based, rat; conditions: 1–100 μM; 8 and 24 hours
Nt5e = experiment: qRT-PCR of gene expression in cytokine-treated astrocytes; type: cell-based, rat; conditions: 100 ng/ml cytokine, 24 hours
How it was run: as §1

Compound	C3 mRNA abundance (fold-increase in respect to non-stimulated control) (C3) [fold-increase]	Lcn mRNA abundance (fold-increase in respect to non-stimulated control) (Lcn) [fold-increase]	IC50 [1] [nM]	% inhibition at indicated concentration [1] [%]	Area (μm^2) (primary astrocytes [5]; 100 μM)	Aspect ratio (primary astrocytes [5]; 100 μM)	Circularity (primary astrocytes [5]; 100 μM)	Roundness (primary astrocytes [5]; 100 μM)	Solidity (primary astrocytes [5]; 100 μM)	further results
IL-1β: proinflammatory cytokine used to induce the reactive astrocyte phenotype	3.13 ± 0.69	24.22 ± 6.21	–	–	–	–	–	–	–	–
Cn1c(=O)n([C@@H]2O[C@H](COP(=O)(O)CP(=O)(O)O)[C@@H](O)[C@H]2O)cc/c1=N\OCc1ccc(Cl)cc1 [MRS4598]	–	–	110 ± 80	53.4	1861.8 ± 137.5 ^* μm^2	2.7 ± 0.2	0.43 ± 0.03	0.42 ± 0.04	0.77 ± 0.02	inhibition of CD73 activity at 1×10^−3 M ([1]; 1×10^−3 M inhibitor): complete inhibition; effect on CD73 catalytic activity in reactive astrocytes ([2]; 50 μM, cells treated with TNFα or IL-1β for 24 hours): decreased the catalytic activity of CD73; IC50 ([2]; astrocytes stimulated with 0.1 μg/ml IL-1β, 1–250 μM): 5000 ± 260 nM; effect on formazan formation (MTT) (primary astrocytes [3]; 1 μM, 24 hours): no effect; reduction of formazan formation (MTT) (primary astrocytes [3]; concentrations above 10 μM, 24 hours, no apparent concentration dependence): 40%; cytotoxic effects on primary astrocytes (primary astrocytes [3]; concentrations as low as 1 μM): negligible cytotoxic effects; effect on proliferation rate (Ki67+/DAPI+) (primary astrocytes [4]; 50 μM and 100 μM, vs control (~22%), p < 0.05): modest but significant decrease; Area (μm^2) (primary astrocytes [5]; 10 μM): 3619.4 ± 552.5 μm^2; Aspect ratio (primary astrocytes [5]; 10 μM): 2.3 ± 0.2; Circularity (primary astrocytes [5]; 10 μM): 0.55 ± 0.06; Roundness (primary astrocytes [5]; 10 μM): 0.47 ± 0.04; Solidity (primary astrocytes [5]; 10 μM): 0.84 ± 0.04; effect on astrocyte migration velocity (wound closure) (primary astrocytes [6]): did not affect migration velocity of astrocytes, except at the highest tested concentration of 100 μM
TNFα	4.65 ± 2.29	49.04 ± 3.34	–	–	–	–	–	–	–	Nt5e mRNA abundance (fold-increase in respect to non-stimulated control) (Nt5e): 2.49 ± 0.33 fold-increase
Nc1ncnc2c1ncn2[C@@H]1O[C@H](COP(=O)(O)CP(=O)(O)O)[C@@H](O)[C@H]1O [APCP, 5’-(α,β-methylene)diphosphate adenosine, reference compound]	–	–	2630 ± 1760	18.6	3181.9 ± 607.2 μm^2	2.2 ± 0.2	0.49 ± 0.03	0.54 ± 0.07	0.75 ± 0.04	Ki ([1]; Cheng-Prusoff equation, Km for rat CD73 53.0 ± 4.1 μM): 132 ± 89 nM; effect on proliferation rate (Ki67+/DAPI+) (primary astrocytes [4]; indicated concentrations): no apparent effect
